High-throughput results as filed in PubChem BioAssay.
hERG protect = compounds protecting human hERG from proarrhythmic drug block. CHO-hERG, FluxOR thallium flux, dofetilide IC70 present. activation (rescue from dofetilide block), less the hit threshold, % at 10 µM. 310,000 compounds, 0.51% hits. AID 1511. Q12809;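 active = activation above the mean of controls blocked by dofetilide plus 5 SD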;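 also: thallium influx through hERG after potassium depolarization seen as dye fluorescence rise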
KCNK9 block = human KCNK9 channel inhibition; HEK293 KCNK9, FluxOR thallium flux fluorescence; stronger effect = lower value; 310,000 compounds, 1.2% hits; B-score at 10 µM; AID 488922;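 active = ratio B-score over 3 SD below the library mean, with starting fluorescence within 5 SD of its mean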;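 also: negative B-score means less thallium flux so channel inhibition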
PHOSPHO1 inh = blocks human PHOSPHO1 phosphatase activity. inhibition, % at 13.3 µM. 290,000 compounds, 1.1% hits. recombinant PHOSPHO1, absorbance phosphatase assay. Q8TCT1. AID 1565; in the data active = inhibition above about 60%
Target sequence (Q8TCT1 whole entry, looked up): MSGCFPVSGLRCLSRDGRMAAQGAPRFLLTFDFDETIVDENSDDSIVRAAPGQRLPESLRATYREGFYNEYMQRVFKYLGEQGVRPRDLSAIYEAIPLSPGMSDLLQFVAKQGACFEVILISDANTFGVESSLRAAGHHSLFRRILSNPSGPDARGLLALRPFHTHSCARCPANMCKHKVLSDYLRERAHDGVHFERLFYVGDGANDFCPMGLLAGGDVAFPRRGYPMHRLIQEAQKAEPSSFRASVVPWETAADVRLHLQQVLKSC
KCNQ1 inh = human KCNQ1 channel inhibition | P51787 | 310,000 compounds, 1.3% hits | CHO-K1 KCNQ1, FluxOR thallium flux fluorescence; stronger effect = higher value | B-score at 10 µM;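 active = compounds whose thallium flux B-score, printed positive for inhibition, exceeds three library SD while starting fluorescence stays within three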;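 also: channel opened by potassium depolarization with thallium stimulus after 20 min compound exposure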
KCNQ1 act = human KCNQ1 channel potentiation or activation; P51787; 310,000 compounds, 0.35% hits; B-score at 10 µM; CHO-K1 KCNQ1, thallium flux FluxOR fluorescence; stronger effect = higher value;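 active = fluorescence ratio B-score, a plate-corrected score, at least three library SD, with initial intensity B-score within 5 SD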
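System: Stable KCNQ1 CHO-K1 line | Incubation: 90 min dye loading and 20 min compound exposure, both at room temperature | Measure: Ratio B score | Medium: Assay buffer for compound exposure, DMSO matched across wells | Compound dosing: Single-concentration screen | Probe or stimulus: K+/Tl+ depolarizing stimulus | Measured by: Kinetic FluxOR fluorescence, 10 s baseline plus 110 s post-stimulus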
KCNK3 block = human KCNK3 channel inhibition, primary screen. 340,000 compounds, 0.84% hits. CHO-KCNK3 thallium flux, FluxOR fluorescence; stronger effect = lower value. O14649. B-score at 10 µM;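 active = B-score under library mean minus 4 SD, starting fluorescence ratio at most library mean plus 5 SD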;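 also: more negative B-score means stronger inhibition of thallium flux through KCNK3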
KCNK9 block conf = confirmation of human KCNK9 potassium channel inhibitors | AID 492992 | HEK293 KCNK9 cells, FluxOR thallium flux fluorescence | 4,900 compounds, 43% hits | shares compounds with KCNK9 block | inhibition, % at 10 µM;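 active = thallium signal inhibited by more than 5 SD of the compound-free buffer control wells, on both duplicate plates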
Kir21 sel = mouse Kir2.1 off-target activity of KCNK9 modulators | shares compounds with KCNK9 block | Kir2.1 cells, FluxOR thallium flux fluorescence | inhibition, % at 10 µM | 4,900 compounds, 4% hits | AID 492993;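 active = thallium signal drop more than 5 SD beyond the mean of the no-compound control wells, seen in both duplicate plates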;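 also: signal is fluorescence rise after thallium addition divided by baseline fluorescence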
Target sequence (P35561 whole entry, looked up): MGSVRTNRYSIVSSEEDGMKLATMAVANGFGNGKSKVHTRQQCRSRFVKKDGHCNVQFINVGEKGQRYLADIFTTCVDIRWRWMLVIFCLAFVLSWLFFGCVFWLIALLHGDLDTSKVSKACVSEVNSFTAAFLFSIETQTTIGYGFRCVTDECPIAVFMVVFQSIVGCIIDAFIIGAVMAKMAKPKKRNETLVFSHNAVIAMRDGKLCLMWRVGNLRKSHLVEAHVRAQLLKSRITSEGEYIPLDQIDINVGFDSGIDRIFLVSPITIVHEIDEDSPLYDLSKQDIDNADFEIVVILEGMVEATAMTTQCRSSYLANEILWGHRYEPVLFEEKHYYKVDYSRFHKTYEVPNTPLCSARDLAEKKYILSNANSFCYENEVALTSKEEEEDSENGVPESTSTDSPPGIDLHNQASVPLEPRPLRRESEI
HEK293 Tl ctr = second check of KCNK9 modulator effects in non-induced HEK293 cells; shares compounds with KCNK9 block; FluxOR thallium flux; inhibition, % at 10 µM; 4,900 compounds, 40% hits;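 active = thallium signal drop beyond 5 SD of the untreated control mean, on both duplicate plates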
Of the large screens only hits and unclear results are named; the others gave an inactive call (follow-up assays come after a bar, where shown). Sampled rows, rich in hits. Any-hit rate of the full collection: about 4%.

CCOc1ccc(CCN2C(=S)N([C@@H](CC(C)C)CN3CCCC3CN3C(=S)NC[C@@H]3CC(C)C)C[C@@H]2CC(C)C)cc1 (some centres not stated)	none (no result: hERG protect, KCNK9 block, PHOSPHO1 inh, KCNQ1 inh, KCNQ1 act)
Cc1ccc(NC(=O)CSCc2ccc(F)cc2)cc1	none
CC(=NNC(=O)Cn1ccc(C(F)(F)F)n1)c1ccc(-n2ccnc2)cc1	none (no result: hERG protect, KCNK9 block, PHOSPHO1 inh, KCNQ1 inh, KCNQ1 act)
COC(=O)c1ccc(OC)c(CN2CCCN(Cc3cc(C)ccc3C)S2(=O)=O)c1	KCNK9 block -17 | KCNK9 block conf 62% | Kir21 sel inactive | HEK293 Tl ctr 28%
COc1ccc(C2=NS(=O)(=O)N(C)C(C(=O)NCc3ccccn3)=C2)cc1OC	none
COc1ccccc1NC(=S)NNC(=O)c1c(Cl)c(C)nn1C	none
CN1CC(c2ccc(Cl)c(Cl)c2)[C@@]2(COc3ccccc3C2=O)[C@@]12C(=O)Nc1ccccc12 (some centres not stated)	none
COCc1ccc(C(=O)N2CCCC(Nc3ccc4c(c3)OCCO4)C2)o1 (configuration not stated)	none | KCNK9 block conf inactive | Kir21 sel inactive | HEK293 Tl ctr inactive
CCOc1ccc(Oc2cc(NC(=O)c3ccco3)cc([N+](=O)[O-])c2)cc1	none (no result: hERG protect, KCNK9 block, KCNQ1 inh, KCNQ1 act)
COc1ccc(CCC(=O)N2CCCC(Nc3ccc(OC)cc3)C2)cc1 (configuration not stated)	none | KCNK9 block conf inactive | Kir21 sel inactive | HEK293 Tl ctr inactive
CCOC(=O)N1CCC(NC(=O)Cn2ncc3c4ccccc4n(C)c3c2=O)CC1	none
CC(C)OCCCNC(=O)c1ccc2c(c1)S(=O)(=O)c1ccccc1C2=O	none
Cc1ccc(C)c(N2CCN(C3CCCC(C)C3)CC2)c1 (configuration not stated)	none | KCNK9 block conf inactive | Kir21 sel inactive | HEK293 Tl ctr inactive
COc1cc(/C=N/OCC(=O)NC23CC4CC(CC(C4)C2)C3)ccc1OCc1ccccc1	none | KCNK9 block conf inactive | Kir21 sel inactive | HEK293 Tl ctr 26%
COc1ccc(S(=O)(=O)n2ccc(-c3cnc(-c4ccccc4)s3)n2)cc1	KCNK9 block -10 | KCNK9 block conf inactive | Kir21 sel inactive | HEK293 Tl ctr 31%
CCOC(=O)[C@@H]1[C@H]2COc3ccc(Br)cc3[C@@H]2N2C(=O)N(c3cccc(F)c3)C(=O)[C@@]12C	KCNK9 block -10.3 | KCNK9 block conf 63.5% | Kir21 sel inactive | HEK293 Tl ctr 26.0%
COc1ccc(CCNC(=O)c2ccc(Cl)c(S(=O)(=O)N(C)c3ccccc3)c2)cc1	none | KCNK9 block conf inactive | Kir21 sel inactive | HEK293 Tl ctr inactive
Cc1ccc(NC(=O)c2cccc3c2C(=O)N(C2CCCCC2)C3)c(Cl)c1	KCNK9 block -18 | KCNK9 block conf 56% | Kir21 sel inactive | HEK293 Tl ctr 44%
O=C(CCC1CCCC1)Nc1cccn(Cc2ccccc2Br)c1=O	none | KCNK9 block conf inactive | Kir21 sel inactive | HEK293 Tl ctr 26%
CC(=O)c1ccc(OCc2cc(C(=O)NC(C)CCn3cccn3)no2)cc1 (configuration not stated)	none (no result: PHOSPHO1 inh)
COc1ccc2[nH]c3c(c2c1)CCN1C(=O)N([C@@H](C)C(=O)NCC2CCCO2)C(=O)[C@]31C (some centres not stated)	none
Brc1cccc(OCCN2CCCCC2)c1	none
O=C(CCC1CCCCC1)NCc1ccc(F)cc1	none
CC(C)C(=O)N1CCN(c2ccccc2NC(=O)c2ccc(C#N)cc2F)CC1	none | KCNK9 block conf inactive | Kir21 sel inactive | HEK293 Tl ctr inactive
CCCN(CCC)S(=O)(=O)c1cccc(-c2csc(C)n2)c1	none | KCNK9 block conf inactive | Kir21 sel 28% | HEK293 Tl ctr inactive
O=S(=O)(c1cc(Cl)ccc1Cl)N1CCCCC1	none
O=C(CCC(=O)N1CCOc2ccccc21)NCc1ccccn1	none
Cc1c(-n2c(=O)n(Cc3ccccc3)c(=O)c3[nH]cnc32)cccc1S(C)=O (configuration not stated)	none
COc1ccc(C(=O)NNC(=S)NC(=O)c2cccnc2)cc1	none
NNC(=O)c1sc2cc(C(F)(F)F)cnc2c1-c1cccs1	none
C[C@@H](CSc1ccccc1)CN1CC[C@H](C(C)(C)C)CCC1=O	none | KCNK9 block conf inactive | Kir21 sel inactive | HEK293 Tl ctr inactive
O=C(NC12CC3CC(CC(C3)C1)C2)c1cc(F)c(F)c(F)c1F	none | KCNK9 block conf inactive | Kir21 sel inactive | HEK293 Tl ctr inactive
CC(=O)c1cccc(NC(=O)c2cccc(N3C(=O)c4ccccc4C3=O)c2)c1	none
COc1ccc(-c2cc(C)no2)cc1S(=O)(=O)N1CCCN(Cc2ccccc2Cl)C1	KCNK9 block -15.6 | KCNK9 block conf 32.0% | Kir21 sel inactive | HEK293 Tl ctr 32.0%
CCOC(=O)[C@@H]1[C@H]2COc3ccc(Br)cc3[C@@H]2N2C(=O)N(c3ccc(C(F)(F)F)cc3)C(=O)[C@@]12C	KCNK9 block -12.1 | KCNK9 block conf 74.0% | Kir21 sel inactive | HEK293 Tl ctr 41.0%
Cc1sc(NC(=O)c2ccco2)c(CN2CCN(c3ccccn3)CC2)c1C	KCNK9 block -12, KCNK3 block -9.8 | KCNK9 block conf 48% | Kir21 sel inactive | HEK293 Tl ctr 30%
CCCN(CCC)CCOc1cc(C)ccc1C(C)C	none
CCn1c(-c2cc(Br)ccc2O)n[nH]c1=S	none (no result: PHOSPHO1 inh)
Nc1ccc(C(=O)N2N=C(c3ccccc3)CC2(O)C(F)(F)F)cc1 (configuration not stated)	none
O=C(CSc1nc2c(cnn2-c2ccccc2)c(=O)[nH]1)N1N=C(c2cccs2)CC1c1ccc(F)cc1 (configuration not stated)	KCNK9 block -14 | KCNK9 block conf inactive | Kir21 sel inactive | HEK293 Tl ctr inactive
CC1Cc2nc(SCC(=O)Nc3ccc4c(c3)OCO4)n(CCc3ccccc3)c(=O)c2S1 (configuration not stated)	KCNK9 block -12 | KCNK9 block conf 58% | Kir21 sel inactive | HEK293 Tl ctr inactive
Cc1ccc(CNC(=O)c2cc3c(-c4ccc(Cl)cc4)nn(C)c3s2)o1	KCNK9 block -12, KCNQ1 inh 11, KCNK3 block -12 | KCNK9 block conf 56% | Kir21 sel inactive | HEK293 Tl ctr 35%
